Experimental findings from ChEMBL document CHEMBL1158066, “Phytochemical constituents from Salsola tetrandra” (J Nat Prod, 2006) are described below.

Converted amounts (≈) assume the structure as drawn.

The test system of one series is Pseudomonas aeruginosa. The experiment in a line: Antibacterial activity against Pseudomonas aeruginosa ATCC 27853 by microdilution method. The series is classed as functional. The gist of the method: (§1)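 Liquid-medium broth microdilution. Strains kept at -70 °C in glycerol Mueller-Hinton broth; fresh subcultures used for each run. Final inoculum (1-5) × 10^5 cfu/mL. MIC taken as the lowest concentration preventing visible growth. MBC taken as the concentration killing ≥99.9% of the initial inoculum, confirmed by subculturing dilutions onto TSA agar at 30 °C for 18-24 h.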
In general terms: Dilution methods test growth across graded concentrations, often in twofold steps.

Series [1] concerns Staphylococcus epidermidis. The experiment in a line: Antibacterial activity against Staphylococcus epidermidis NCIMB 8853 by microdilution method. The class given is functional. In outline: as §1
A further series relates to Staphylococcus aureus. Kind of series: Antibacterial activity against Staphylococcus aureus ATCC 29213 by microdilution method. The series is classed as functional. In outline:
as §1

The test system of the next series is Micrococcus luteus. Kind of series: Antibacterial activity against sMicrococcus luteus NCIMB 8166 by microdilution method. The class given is functional. In outline:
as §1

The next series deals with Escherichia coli. The experiment in a line: Antibacterial activity against sEscherichia coli ATCC 35218 by microdilution method. The class given is functional. In outline:
as §1

Series [2] in a line: Toxicity against Artemia salina. The series is classed as organism-based. The settings on record: in vivo, read-out: ED50 (the source's name). In outline: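 Brine shrimp lethality bioassay; the endpoint is death, reported as ED50 in µM.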

One may read the MIC as the smallest concentration in the dilution series that meets the test's criterion for growth inhibition. A word on the MBC: it is the lowest tested concentration that kills the bacteria rather than only halting them. Higher therefore signals less potent killing. Take `COc1cc(/C=C/C(=O)NC[C@@H](O)c2ccc(O)cc2)ccc1O`: the MIC against Pseudomonas aeruginosa is above 700 µg/mL; in series [1], 600 µg/mL (≈ 1820 µM); against Staphylococcus aureus it was 200 µg/mL (≈ 607 µM); in the series on Micrococcus luteus, 400 µg/mL (≈ 1210 µM); against Escherichia coli, 400 µg/mL (≈ 1210 µM). Also, the MBC was above 700 µg/mL in series [1], 600 µg/mL (≈ 1820 µM) against Staphylococcus aureus, 700 µg/mL (≈ 2130 µM) in the series on Micrococcus luteus and 700 µg/mL (≈ 2130 µM) with Escherichia coli.

Take `CCCCCC(O)C(O)/C=C/C(O)CCCCCCCC(=O)O` (centres undefined): the MIC against Pseudomonas aeruginosa is above 700 µg/mL; in series [1], 600 µg/mL (≈ 1820 µM); against Staphylococcus aureus it was 500 µg/mL (≈ 1510 µM); against Micrococcus luteus, 400 µg/mL (≈ 1210 µM); against Escherichia coli, above 700 µg/mL. For the same molecule, the minimal bactericidal concentration (MBC) in series [1] was above 700 µg/mL; against Staphylococcus aureus it was above 700 µg/mL; against Micrococcus luteus, 500 µg/mL (≈ 1510 µM).

As to `COc1cc(O[C@@H]2O[C@H](CO)[C@@H](O)[C@H](O)[C@H]2O)cc(OC)c1OC`, in series [2], the LC50 amounted to 28.9 µM. The MIC in the series with Pseudomonas aeruginosa was above 700 µg/mL; in series [1] it was 600 µg/mL (≈ 1730 µM); with Staphylococcus aureus, 700 µg/mL (≈ 2020 µM); against Micrococcus luteus it was 500 µg/mL (≈ 1440 µM); with Escherichia coli, above 700 µg/mL. The MBC (in series [1]; against Staphylococcus aureus; with Micrococcus luteus) was above 700 µg/mL in each case.

On to `C=C[C@](C)(CC/C=C(\C)CO)O[C@@H]1O[C@H](CO)[C@@H](O)[C@H](O)[C@H]1O`, for which the LC50 in series [2] was determined as 21.8 µM. Moreover, the MIC is above 700 µg/mL in the series on Pseudomonas aeruginosa; 700 µg/mL (≈ 2110 µM) in series [1]; 700 µg/mL (≈ 2110 µM) against Staphylococcus aureus; 600 µg/mL (≈ 1810 µM) with Micrococcus luteus; above 700 µg/mL against Escherichia coli. Besides, the MBC (in series [1]; against Staphylococcus aureus; in the series with Micrococcus luteus) was above 700 µg/mL in each case.

Consider `CC/C=C\CC(O)C(O)/C=C/C(O)CCCCCCCC(=O)O` (centres undefined), for which the MIC against Pseudomonas aeruginosa is above 700 µg/mL; in series [1], 600 µg/mL (≈ 1830 µM); with Staphylococcus aureus, 500 µg/mL (≈ 1520 µM); against Micrococcus luteus, 400 µg/mL (≈ 1220 µM); in the series with Escherichia coli it was above 700 µg/mL. The MBC was above 700 µg/mL in series [1], above 700 µg/mL against Staphylococcus aureus and 500 µg/mL (≈ 1520 µM) in the series on Micrococcus luteus.

In the case of `CC(=O)/C=C/[C@@]12O[C@]1(C)C[C@@H](O)[C@H](O[C@@H]1O[C@H](CO)[C@@H](O)[C@H](O)[C@H]1O)C2(C)C`, in series [2], the LC50 is 10.9 µM. The minimum inhibitory concentration (MIC) in the series with Pseudomonas aeruginosa is above 700 µg/mL; in series [1] it was 600 µg/mL (≈ 1490 µM); in the series with Staphylococcus aureus it was 700 µg/mL (≈ 1740 µM); against Micrococcus luteus it was 500 µg/mL (≈ 1240 µM); in the series on Escherichia coli it was above 700 µg/mL. The MBC (in series [1]; against Staphylococcus aureus; against Micrococcus luteus) was above 700 µg/mL throughout.

Take `COc1cc(/C=C/C(=O)NCCc2ccc(O)cc2)ccc1O` [N-TRANS-FERULOYL TYRAMINE]: the MIC in the series with Pseudomonas aeruginosa was above 700 µg/mL; in series [1] it was above 700 µg/mL; against Staphylococcus aureus it was 500 µg/mL (≈ 1600 µM); against Micrococcus luteus, 500 µg/mL (≈ 1600 µM); in the series on Escherichia coli, above 700 µg/mL. In addition, the MBC with Staphylococcus aureus and in the series with Micrococcus luteus was above 700 µg/mL throughout.

In the case of `N#C[C@H](O[C@@H]1O[C@H](CO)[C@@H](O)[C@H](O)[C@H]1O)c1ccc(O)cc1` [TAXIPHYLLIN], the LC50 in series [2] turned out to be 0.96 µM. Moreover, the MIC with Pseudomonas aeruginosa is above 700 µg/mL; in series [1], 500 µg/mL (≈ 1610 µM); against Staphylococcus aureus it was 400 µg/mL (≈ 1280 µM); in the series with Micrococcus luteus, 200 µg/mL (≈ 642 µM); in the series on Escherichia coli, 600 µg/mL (≈ 1930 µM). The minimum bactericidal concentration (MBC) is above 700 µg/mL in series [1], 700 µg/mL (≈ 2250 µM) against Staphylococcus aureus, 500 µg/mL (≈ 1610 µM) in the series on Micrococcus luteus and above 700 µg/mL in the series on Escherichia coli.
